Tests used:
[1] = Half life period by po administration in dog at a dose of 0.3 mg/kg; assay type: ADME, organism-based, Canis lupus familiaris; parameters: dose 0.3 mg/kg, route oral; conditions: in vivo
Outline: (§1)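 Single dose of 0.3 mg/kg given to dogs both iv and po in a cross-over design, four dogs per compound, with the compound dosed as a salt. Terminal half-life, volume of distribution (calculated after iv dosing only), clearance and oral bioavailability were taken from these single-dose pharmacokinetic profiles.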

[2] = Oral bioavailability in dog (i.v. dosing); assay type: ADME, organism-based, Canis lupus familiaris; conditions: in vivo; outline: as §1
[3] = Half life period by iv administration in dog at a dose of 0.3 mg/kg; assay type: ADME, organism-based, Canis lupus familiaris; parameters: dose 0.3 mg/kg, route intravenous; conditions: in vivo; outline: as §1
[4] = Plasma clearance by iv administration in dog at a dose of 0.3 mg/kg; assay type: ADME, organism-based, Canis lupus familiaris; parameters: dose 0.3 mg/kg, route intravenous; outline: as §1
[5] = Oral bioavailability in dog; assay type: ADME, organism-based, Canis lupus familiaris; conditions: in vivo; outline: as §1
[6] = Volume of distribution by as 4 fold increase by iv administration in dogs; assay type: ADME, organism-based, Canis lupus familiaris; conditions: dog, in vivo; outline: as §1
[7] = biological target: T1, Alpha-1D adrenergic receptor (Homo sapiens, UniProt P25100); test: Inhibition of [3H]prazosin binding to CHO-K1 whole cells expressing human cloned Alpha-1D adrenergic receptor; assay type: cell-based
T1 sequence (P25100 whole entry): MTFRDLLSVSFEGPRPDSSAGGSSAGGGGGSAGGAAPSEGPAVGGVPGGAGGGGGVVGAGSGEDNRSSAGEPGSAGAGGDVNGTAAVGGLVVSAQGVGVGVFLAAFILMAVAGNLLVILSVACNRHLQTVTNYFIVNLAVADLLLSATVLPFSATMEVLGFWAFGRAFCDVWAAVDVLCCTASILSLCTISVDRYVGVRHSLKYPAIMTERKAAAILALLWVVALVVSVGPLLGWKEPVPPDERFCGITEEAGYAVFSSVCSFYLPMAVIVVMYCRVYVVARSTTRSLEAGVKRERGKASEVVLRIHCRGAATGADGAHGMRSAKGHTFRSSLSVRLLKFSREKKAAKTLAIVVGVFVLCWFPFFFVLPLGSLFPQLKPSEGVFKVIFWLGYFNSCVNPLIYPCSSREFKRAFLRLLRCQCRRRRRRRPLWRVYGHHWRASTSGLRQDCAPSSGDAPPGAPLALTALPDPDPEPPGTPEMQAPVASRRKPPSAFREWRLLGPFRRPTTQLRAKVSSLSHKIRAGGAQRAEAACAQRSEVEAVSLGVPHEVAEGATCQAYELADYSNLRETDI

[8] = biological target: T2, Alpha-1B adrenergic receptor (Homo sapiens, UniProt P35368); test: Inhibition of [3H]prazosin binding to CHO-K1 whole cells expressing human cloned Alpha-1B adrenergic receptor; assay type: cell-based
T2 sequence (P35368 whole entry): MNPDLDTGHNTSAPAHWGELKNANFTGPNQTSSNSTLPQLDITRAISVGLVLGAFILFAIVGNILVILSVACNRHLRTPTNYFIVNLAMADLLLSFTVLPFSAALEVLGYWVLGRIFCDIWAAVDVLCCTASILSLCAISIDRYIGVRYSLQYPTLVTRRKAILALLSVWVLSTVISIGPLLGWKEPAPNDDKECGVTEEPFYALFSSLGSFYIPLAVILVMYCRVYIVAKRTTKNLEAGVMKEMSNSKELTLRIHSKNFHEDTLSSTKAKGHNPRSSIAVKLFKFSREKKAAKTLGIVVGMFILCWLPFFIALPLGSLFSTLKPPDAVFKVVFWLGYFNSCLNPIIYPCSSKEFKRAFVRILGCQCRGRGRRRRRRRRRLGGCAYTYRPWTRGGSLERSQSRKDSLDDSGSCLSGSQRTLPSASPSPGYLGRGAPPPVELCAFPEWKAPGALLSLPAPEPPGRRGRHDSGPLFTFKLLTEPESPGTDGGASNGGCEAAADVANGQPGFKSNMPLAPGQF

[9] = biological target: T3, Alpha-1A adrenergic receptor (Homo sapiens, UniProt P35348); test: Inhibition of [3H]prazosin binding to CHO-K1 whole cells expressing human cloned Alpha-1A adrenergic receptor; assay type: cell-based
T3 sequence (P35348 whole entry): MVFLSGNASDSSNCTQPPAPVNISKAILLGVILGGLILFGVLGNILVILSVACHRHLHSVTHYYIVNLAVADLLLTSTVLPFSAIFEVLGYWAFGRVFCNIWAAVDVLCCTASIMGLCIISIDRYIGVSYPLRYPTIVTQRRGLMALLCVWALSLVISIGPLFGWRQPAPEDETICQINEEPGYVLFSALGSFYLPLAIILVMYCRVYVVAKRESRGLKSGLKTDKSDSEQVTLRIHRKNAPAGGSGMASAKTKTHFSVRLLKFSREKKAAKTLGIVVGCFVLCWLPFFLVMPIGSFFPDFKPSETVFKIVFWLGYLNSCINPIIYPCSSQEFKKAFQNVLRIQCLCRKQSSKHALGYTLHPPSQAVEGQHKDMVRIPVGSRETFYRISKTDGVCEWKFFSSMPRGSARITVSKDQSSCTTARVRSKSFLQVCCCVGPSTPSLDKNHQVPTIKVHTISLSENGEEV

[10] = biological target: Adrenergic receptors; alpha-1 A & B (Homo sapiens) (UniProt P35348+P35368); test: Ratio of binding affinities for human cloned alpha1B- adrenoceptor to that of human cloned alpha1A- adrenoceptor (alpha-1B/alpha-1A); assay type: protein assay
Outline: (§2)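 Ratio of α1B (or α1D) to α1A binding affinity, calculated from pKi values for [3H]-prazosin displacement at cloned human subtypes expressed in CHO-K1 membranes or whole cells.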

[11] = biological target: Alpha adrenergic receptor (1a and 1d) (Homo sapiens) (UniProt P35348+P25100); test: Ratio of binding affinities for human cloned alpha1D- adrenoceptor to that of human cloned alpha1A- adrenoceptor (alpha-1D/alpha-1A); assay type: protein assay; outline: as §2
[12] = test system: Alpha-1A adrenergic receptor (Oryctolagus cuniculus); test: Antagonist inhibition of noradrenaline-stimulated contractions of rabbit bladderneck (RBN) for Alpha-1A adrenergic receptor
[13] = biological target: T4, Alpha-1D adrenergic receptor (Rattus norvegicus) (UniProt P23944); test: Antagonist inhibition noradrenaline-stimulated contractions of rat aortic strings for Alpha-1D adrenergic receptor; assay type: functional
T4 sequence (whole entry): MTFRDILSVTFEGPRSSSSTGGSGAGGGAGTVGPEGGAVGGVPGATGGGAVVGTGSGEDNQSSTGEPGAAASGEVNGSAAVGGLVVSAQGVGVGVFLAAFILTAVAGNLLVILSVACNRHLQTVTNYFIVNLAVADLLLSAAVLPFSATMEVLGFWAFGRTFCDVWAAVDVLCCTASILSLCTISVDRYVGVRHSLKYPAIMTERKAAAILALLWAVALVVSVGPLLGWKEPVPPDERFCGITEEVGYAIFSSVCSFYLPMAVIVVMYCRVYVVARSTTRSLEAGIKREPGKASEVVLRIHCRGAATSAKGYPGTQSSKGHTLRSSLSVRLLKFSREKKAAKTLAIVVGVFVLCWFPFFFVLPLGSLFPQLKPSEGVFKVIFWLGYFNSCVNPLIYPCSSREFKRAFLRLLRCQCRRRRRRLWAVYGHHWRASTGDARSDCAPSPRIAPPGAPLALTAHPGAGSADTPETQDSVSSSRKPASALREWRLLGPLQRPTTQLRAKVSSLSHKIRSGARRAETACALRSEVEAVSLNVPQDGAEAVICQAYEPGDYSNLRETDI

Canis familiaris = species on record: Canis familiaris; test: In vitro relative rate of metabolism was determined in dog liver microsomes; assay type: ADME, Canis lupus familiaris
[14] = test system: Alpha-1D/alpha-1A adrenergic receptors (rat/rabbit); test: Ratio of antagonistic activities against alpha-1D vs alpha-1A determined in rat aorta and rabbit bladder neck respectively

Row | SMILES | Ki [7] | Ki [8] | Ki [9] | further results
1 | Cc1c[nH]c(=O)n(CCCN2CCN(c3ccc(F)cc3OCC(F)(F)F)CC2)c1=O | 63.1 nM | – | – | half-life [1]: 2.8 h; bioavailability [2]: 100%; half-life [3]: 2.5 h; clearance [4]: 4.33 mL/min/kg; bioavailability [5]: 78%; Vd [6]: 0.93 L/kg
2 | Cc1cc(=O)n(CCCN2CCN(c3ccc(F)cc3OCC(F)(F)F)CC2)c(=O)[nH]1 | 50.1 nM | 158 nM | 1.58 nM | –
3 | COc1c[nH]c(=O)n(CCCN2CCN(c3ccc(F)cc3OCC(F)(F)F)CC2)c1=O | 31.6 nM | 158 nM | – | –
4 | Cc1cn(CCCN2CCN(c3ccccc3OCC(F)(F)F)CC2)c(=O)[nH]c1=O | 20 nM | 100 nM | 2 nM | –
5 | CN(C)c1c[nH]c(=O)n(CCCN2CCN(c3ccc(F)cc3OCC(F)(F)F)CC2)c1=O | 100 nM | 200 nM | – | –
6 | C[C@]1(O)C(=O)N(CCCN2CCN(c3ccc(F)cc3OCC(F)(F)F)CC2)C(=O)N[C@H]1O | 126 nM | 251 nM | 5.01 nM | half-life [1]: 10 h; Ratio [10]: 63; Ratio [11]: 33; bioavailability [2]: 100%; half-life [3]: 11 h; clearance [4]: 4.17 mL/min/kg; bioavailability [5]: 111%; Vd [6]: 4 L/kg; pA2/pKB [12]: 8.5; pA2/pKB [13]: 6.6; Relative rate metabolism (Canis familiaris): 0; Ratio [14]: 79
7 | Cc1c[nH]c(=O)n(CC(C)(C)CN2CCN(c3ccccc3OCC(F)(F)F)CC2)c1=O | 126 nM | 398 nM | 3.98 nM | –
8 | O=c1[nH]c2ccccc2c(=O)n1CCCN1CCN(c2ccccc2OCC(F)(F)F)CC1 | 2 nM | 5.01 nM | 0.0631 nM | Ratio [10]: 79; Ratio [11]: 32; pA2/pKB [12]: 9; pA2/pKB [13]: 8.4; Ratio [14]: 4
9 | Cc1n[nH]c(=O)n(CCCN2CCN(c3ccccc3OCC(F)(F)F)CC2)c1=O | 7.94 nM | 39.8 nM | 0.316 nM | –
10 | Cc1c[nH]c(=O)n(CCN2CCN(c3ccc(F)cc3OCC(F)(F)F)CC2)c1=O | 2.51 nM | 15.8 nM | 0.501 nM | –
11 | Cc1c[nH]c(=O)n(CCCN2CCN(c3ccccc3OCC(F)(F)F)CC2)c1=O | 12.6 nM | 31.6 nM | 0.251 nM | –
